This passage reports CC50 and viability results from ChEMBL document CHEMBL4219033, “Anticancer activity profiling of parthenolide analogs generated via P450-mediated chemoenzymatic synthesis” (2018).

Each structure is given as a SMILES string.

What all share (type): functional
Experiment [1] has as its system HCT-116. Put plainly: Cytotoxicity against human HCT116 cells assessed as cell viability after 24 hrs by MTT assay. The following applies: HCT-116, 24 h, read-out: LC50 (the source's name). The essentials: (§1)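 Adherent cells grown in DMEM with 10% FBS and penicillin-streptomycin, dissociated with Accutase, seeded at 500–10,000 cells/well and held 15 h before treatment. Compounds diluted from 10 mM DMSO stocks, final 1% DMSO, for 24 h at 37 °C, 5% CO2. Medium replaced with 1 mg/ml MTT for 3 h, formazan dissolved in DMSO, OD 550 nm. LC50 from dose-response curves normalized to 1% DMSO vehicle.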
On the technique in general: Formazan colour is commonly taken as a measure of viable cells.

The subject of experiment [2] is JeKo-1. The experiment in a line: Cytotoxicity against human JeKo1 cells assessed as cell viability at 2 uM after 24 hrs by MTT assay relative to control. To be noted: JeKo-1, 24 h, read-out: Activity. The essentials: (§2)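 Suspension lines grown in α-MEM plus 10% FBS and penicillin-streptomycin, 37 °C, 5% CO2. Seeded at 30,000 cells/well in phenol-red-free α-MEM and rested 15 h. Exposed to 10 µM, or 2 µM in the lower-dose repeat, at 1% DMSO final for 24 h. 5 mg/ml MTT added directly for 3 h at 37 °C. Plates spun, formazan dissolved in DMSO, OD read at 550 nm. Viability relative to vehicle.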

Experiment [3] has as its system MDA-MB-231. Put plainly: Cytotoxicity against human MDA-MB-231 cells assessed as cell viability at 10 uM after 24 hrs by MTT assay relative to control. To be noted: MDA-MB-231, 24 h, read-out: Activity. The essentials: (§3)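 Adherent lines in DMEM plus 10% FBS and penicillin-streptomycin, 37 °C, 5% CO2, lifted with Accutase. Seeded at 500–10,000 cells/well and rested 15 h. Compounds from 10 mM DMSO stocks dosed at 10 µM final, 1% DMSO final, n = 5, for 24 h. Medium then swapped for 1 mg/ml MTT in phenol-red-free medium for 3 h at 37 °C. Formazan dissolved in DMSO, OD read at 550 nm. Viability normalised to 1% DMSO vehicle control.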

The subject of experiment [4] is PC-3. The experiment in a line: Cytotoxicity against human PC3 cells assessed as cell viability at 10 uM after 24 hrs by MTT assay relative to control. The following applies: PC-3, 24 h, read-out: Activity. The method in brief: as §3
The subject of experiment [5] is Jurkat. Put plainly: Cytotoxicity against human Jurkat cells assessed as cell viability after 24 hrs by MTT assay. To be noted: read-out: LC50 (the source's name). The essentials: (§4)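 Suspension cells grown in α-MEM with 10% FBS and penicillin-streptomycin, seeded at 30,000 cells/well in phenol red-free medium and held 15 h before treatment. Compounds diluted from 10 mM DMSO stocks, final 1% DMSO, for 24 h. MTT (5 mg/ml stock) added directly for 3 h at 37 °C, then centrifugation, DMSO solubilization, OD 550 nm. LC50 from dose-response curves normalized to vehicle.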

Experiment [6] deals with HCT-116. The experiment in a line: Cytotoxicity against human HCT116 cells assessed as cell viability at 10 uM after 24 hrs by MTT assay relative to control. To be noted: HCT-116, 24 h, read-out: Activity. The essentials: as §3
Experiment [7] has as its system SK-MEL-2. The experiment in a line: Cytotoxicity against human SK-MEL-2 cells assessed as cell viability after 24 hrs by MTT assay. The following applies: SK-MEL-2, 24 h, read-out: LC50 (the source's name). The method in brief:
as §1

In experiment [8] the test system is Jurkat. Put plainly: Cytotoxicity against human Jurkat cells assessed as cell viability at 2 uM after 24 hrs by MTT assay relative to control. The following applies: read-out: Activity. The essentials:
as §2

Experiment [9] concerns JeKo-1. The experiment in a line: Cytotoxicity against human JeKo1 cells assessed as cell viability after 24 hrs by MTT assay. To be noted: JeKo-1, 24 h, read-out: LC50 (the source's name). The method in brief:
as §4

The subject of experiment [10] is HeLa. The experiment in a line: Cytotoxicity against human HeLa cells assessed as cell viability after 24 hrs by MTT assay. The following applies: read-out: LC50 (the source's name). The method in brief:
as §1

Experiment [11] has as its system JeKo-1. Put plainly: Cytotoxicity against human JeKo1 cells assessed as cell viability at 10 uM after 24 hrs by MTT assay relative to control. The following applies: JeKo-1, 24 h, read-out: Activity. The essentials:
as §2

For experiment [12], the system named is Jurkat. The experiment in a line: Cytotoxicity against human Jurkat cells assessed as cell viability at 10 uM after 24 hrs by MTT assay relative to control. The following applies: read-out: Activity. The method in brief: as §2
Experiment [13] has as its system MDA-MB-231. Put plainly: Cytotoxicity against human MDA-MB-231 cells assessed as cell viability after 24 hrs by MTT assay. The following applies: MDA-MB-231, 24 h, read-out: LC50 (the source's name). The essentials: as §1
The test system of experiment [14] is SJSA-1. The experiment in a line: Cytotoxicity against human SJSA1 cells assessed as cell viability at 10 uM after 24 hrs by MTT assay relative to control. To be noted: SJSA-1, 24 h, read-out: Activity. The method in brief:
as §3

The subject of experiment [15] is SK-MEL-2. Put plainly: Cytotoxicity against human SK-MEL-2 cells assessed as cell viability at 10 uM after 24 hrs by MTT assay relative to control. The following applies: SK-MEL-2, 24 h, read-out: Activity. The essentials:
as §3

Experiment [16] relates to SK-N-MC. The experiment in a line: Cytotoxicity against human SK-N-MC cells assessed as cell viability after 24 hrs by MTT assay. The following applies: read-out: LC50 (the source's name). The essentials:
as §1

Experiment [17] relates to HeLa. Put plainly: Cytotoxicity against human HeLa cells assessed as cell viability at 10 uM after 24 hrs by MTT assay relative to control. To be noted: read-out: Activity. The method in brief:
as §3

The test system of experiment [18] is A549. Put plainly: Cytotoxicity against human A549 cells assessed as cell viability at 10 uM after 24 hrs by MTT assay relative to control. To be noted: A549, 24 h, read-out: Activity. The method in brief:
as §3

The subject of experiment [19] is SK-N-MC. Put plainly: Cytotoxicity against human SK-N-MC cells assessed as cell viability at 10 uM after 24 hrs by MTT assay relative to control. To be noted: read-out: Activity. The method in brief:
as §3

Experiment [20] concerns A549. The experiment in a line: Cytotoxicity against human A549 cells assessed as cell viability after 24 hrs by MTT assay. To be noted: A549, 24 h, read-out: LC50 (the source's name). The method in brief:
as §1

For experiment [21], the system named is SJSA-1. The experiment in a line: Cytotoxicity against human SJSA1 cells assessed as cell viability after 24 hrs by MTT assay. The following applies: SJSA-1, 24 h, read-out: LC50 (the source's name). The method in brief:
as §1

Experiment [22] deals with PC-3. The experiment in a line: Cytotoxicity against human PC3 cells assessed as cell viability after 24 hrs by MTT assay. The following applies: PC-3, 24 h, read-out: LC50 (the source's name). The method in brief: as §1

For `C=C1C(=O)O[C@@H]2[C@H]3O[C@]3(C)CC/C=C(/COC(=O)Nc3cc(C(F)(F)F)cc(C(F)(F)F)c3)CC[C@@H]12`, the CC50 with HCT-116 [1] turned out to be 5.9 µM; in the experiment with Jurkat [5] it was 3.3 µM; in the experiment on SK-MEL-2 [7], 4.3 µM; in the experiment with JeKo-1 [9], 3.4 µM; in the experiment with HeLa [10], 1.5 µM; in the experiment with MDA-MB-231 [13], 6.1 µM. Moreover, the CC50 was determined as 0.6 µM in the experiment with SK-N-MC [16], 5.5 µM in the experiment on A549 [20], 9.2 µM in the experiment with SJSA-1 [21] and 5.5 µM in the experiment with PC-3 [22]. The viability at 2 µM in the experiment with JeKo-1 [2] amounted to 71.5%; in the experiment with Jurkat [8], 74.9%. Further, the viability at 10 µM is 5.5% in the experiment with MDA-MB-231 [3]; 13.7% with PC-3 [4]; 3.9% in the experiment on HCT-116 [6]; -1.8% in the experiment with JeKo-1 [11]; 0% with Jurkat [12]; 23.3% in the experiment with SJSA-1 [14]. The viability at 10 µM is 25.7% in the experiment with SK-MEL-2 [15], 3.8% in the experiment with HeLa [17], 25.1% in the experiment with A549 [18] and 2.1% in the experiment on SK-N-MC [19].
`C=C1C(=O)O[C@@H]2[C@H]3O[C@]3(C)CC/C=C(/C)[C@@H](OC(=O)c3cc(C(F)(F)F)cc(C(F)(F)F)c3)C[C@@H]12`: the viability at 2 µM with JeKo-1 [2] worked out at 73.3%; in the experiment on Jurkat [8], 53.1%. Besides, the viability at 10 µM worked out at 3.6% in the experiment on MDA-MB-231 [3]; 2.2% in the experiment with PC-3 [4]; 54.4% with HCT-116 [6]; 4.1% with JeKo-1 [11]; 5% with Jurkat [12]; 88.2% in the experiment on SJSA-1 [14]. Moreover, the viability at 10 µM in the experiment on SK-MEL-2 [15] is 14.8%; with HeLa [17] it was 32%; in the experiment on A549 [18] it was 82.5%; in the experiment with SK-N-MC [19], 3%. The CC50 with Jurkat [5] came out at 1.2 µM; with SK-MEL-2 [7] it was 2.6 µM; in the experiment with JeKo-1 [9], 1.2 µM; with MDA-MB-231 [13] it was 3.8 µM; in the experiment on SK-N-MC [16], 4.7 µM; with PC-3 [22], 3.1 µM.
As for `C=C1C(=O)O[C@@H]2[C@H]3O[C@]3(C)CC/C=C(/C)[C@@H](OC(=O)c3ccc(C(F)(F)F)cc3C(F)(F)F)C[C@@H]12`, the viability at 2 µM in the experiment with JeKo-1 [2] amounted to 105%; with Jurkat [8], 83.2%. The viability at 10 µM with MDA-MB-231 [3] was found to be 19.2%; in the experiment on PC-3 [4], 6.4%; with HCT-116 [6], 20.8%; in the experiment with JeKo-1 [11] it was 5.7%; with Jurkat [12], 0%; in the experiment on SJSA-1 [14], 26.5%. Also, the viability at 10 µM in the experiment on SK-MEL-2 [15] is 61.4%; in the experiment on HeLa [17], 10.7%; in the experiment on A549 [18] it was 33.7%; in the experiment with SK-N-MC [19] it was 11.5%. The CC50 in the experiment on HeLa [10] worked out at 2.1 µM; in the experiment with MDA-MB-231 [13] it was 5.7 µM; in the experiment on SK-N-MC [16] it was 5.7 µM; in the experiment on PC-3 [22] it was 5.3 µM.
Take `C=C1C(=O)O[C@@H]2[C@H]3O[C@]3(C)CC/C=C(/COC(=O)c3cc(C(F)(F)F)cc(C(F)(F)F)c3)CC[C@@H]12`: the CC50 in the experiment on HCT-116 [1] was determined as 5.7 µM; in the experiment with Jurkat [5], 1.9 µM; with JeKo-1 [9], 1.7 µM; in the experiment on HeLa [10], 1.5 µM; in the experiment on MDA-MB-231 [13], 6.2 µM; in the experiment on SK-N-MC [16], 0.6 µM. Further, the results for the CC50 with A549 [20], in the experiment with SJSA-1 [21] and with PC-3 [22] were 4.9 µM, 6.4 µM and 4.7 µM, respectively. Further, the viability at 2 µM turned out to be 64.3% in the experiment with JeKo-1 [2] and 70% with Jurkat [8]. Besides, the viability at 10 µM turned out to be 8% in the experiment with MDA-MB-231 [3]; 3.7% in the experiment with PC-3 [4]; 15.5% with HCT-116 [6]; 4.8% in the experiment with JeKo-1 [11]; 5.7% in the experiment on Jurkat [12]; 23.1% in the experiment with SJSA-1 [14]. The viability at 10 µM with SK-MEL-2 [15] was found to be 28.6%; in the experiment on HeLa [17], 3.9%; in the experiment with A549 [18], 29.6%; with SK-N-MC [19] it was 3.2%.
